Results: ChEMBL document CHEMBL4396878, “Mechanisms of Specific versus Nonspecific Interactions of Aggregation-Prone Inhibitors and Attenuators” (J Med Chem, 2019)
Active and inactive are the calls of the source. The calls are words filed in the database; no cut-off is given here.

What was measured:
[1] = biological target: T1, Rap guanine nucleotide exchange factor 3 (Homo sapiens) (UniProt O95398); assay: Ratio of apparent Kd for binding affinity to human EPAC1 cAMP binding domain (149 to 318 residues) in presence of human serum albumin to apparent Kd for binding affinity to human EPAC1 cAMP binding domain (149 to 318 residues) in absence of human serum albumin
T1 sequence (whole entry): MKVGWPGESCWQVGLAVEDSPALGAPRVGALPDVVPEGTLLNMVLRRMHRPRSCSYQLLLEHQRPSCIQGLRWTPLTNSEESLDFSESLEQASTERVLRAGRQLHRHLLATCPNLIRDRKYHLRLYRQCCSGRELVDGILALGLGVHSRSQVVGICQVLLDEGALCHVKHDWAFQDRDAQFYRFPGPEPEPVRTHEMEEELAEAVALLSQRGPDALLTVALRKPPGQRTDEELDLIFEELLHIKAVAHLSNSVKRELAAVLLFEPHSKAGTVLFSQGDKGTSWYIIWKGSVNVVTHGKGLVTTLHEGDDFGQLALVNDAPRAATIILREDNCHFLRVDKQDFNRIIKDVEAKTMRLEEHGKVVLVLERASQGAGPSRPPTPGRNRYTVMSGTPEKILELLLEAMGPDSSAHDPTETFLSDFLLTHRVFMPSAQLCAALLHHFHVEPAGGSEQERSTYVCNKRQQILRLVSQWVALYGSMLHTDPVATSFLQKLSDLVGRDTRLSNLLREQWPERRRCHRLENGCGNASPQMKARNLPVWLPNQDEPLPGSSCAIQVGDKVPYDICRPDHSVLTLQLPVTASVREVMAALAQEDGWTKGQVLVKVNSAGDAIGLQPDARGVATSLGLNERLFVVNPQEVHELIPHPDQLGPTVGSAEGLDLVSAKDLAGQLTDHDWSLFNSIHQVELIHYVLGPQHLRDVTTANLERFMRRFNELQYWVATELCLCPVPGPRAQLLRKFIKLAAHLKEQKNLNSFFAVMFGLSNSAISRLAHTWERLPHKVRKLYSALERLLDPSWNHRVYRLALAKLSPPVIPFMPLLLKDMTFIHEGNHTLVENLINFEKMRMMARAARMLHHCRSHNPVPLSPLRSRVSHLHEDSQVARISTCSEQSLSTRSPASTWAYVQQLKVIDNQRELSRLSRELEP

[2] = biological target: T1, Rap guanine nucleotide exchange factor 3 (Homo sapiens); assay: Binding affinity to human EPAC1 cAMP binding domain (149 to 318 residues) assessed as increase in peak intensity at 100 uM in presence of human serum albumin by [15N-1H]HSQC spectroscopic analysis relative to control
[3] = Aggregation property of the compound assessed as change in chemical shift by 1H-NMR analysis; type: physicochemical
Procedure, shortened: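 Line widths, chemical shifts and peak intensities tracked; CAC taken as the concentration where intensities deviate from linear dependence, or, for line width, the minimal concentration that increases peak width.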

[4] = Binding affinity to Triton-X 100 assessed as aggregate formation at 1:1 ratio of Triton-X 100 to compound by dynamic light scattering analysis
Procedure, shortened: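 Dynamic light scattering in NMR buffer, samples filtered through 0.22 μm and centrifuged 5 min at 13 500 rpm before measurement. Autocorrelation accumulated 150 s at a 173° scattering angle, in replicates of 3–5, with water viscosity used in analysis; intensity or volume size distributions reported.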

[5] = biological target: T2, Rap guanine nucleotide exchange factor 3 (Homo sapiens, UniProt O95398); assay: Binding affinity to human EPAC1 cAMP binding domain (149 to 318 residues) using monomeric form of compound by [15N-1H]HSQC spectroscopic analysis
T2 sequence (O95398 whole entry): T1 sequence (whole entry)

## CC(C)(C)c1cc(C(=O)/C(C#N)=N/Nc2cccc(Cl)c2)no1
[1]
  Activity: inactive
[2]
  Activity: 44%
[3]
  Activity: Not Active
[4]
  Activity: inactive
[5]
  Kd: 20 µM
